Measured values from ChEMBL document CHEMBL3352447, “Structural development studies of PPARs ligands based on tyrosine scaffold” (Eur J Med Chem, 2015).
Calls of active or inactive are those of the source. No cut-off for these calls is given here.

Tests used:
Type in all cases: cell-based
[1] = target: T1, Peroxisome proliferator-activated receptor gamma (Homo sapiens) (UniProt P37231); experiment: Agonist activity at human GAL4-PPARgamma ligand binding domain expressed in human HepG2 cells assessed as maximum fold induction by luciferase reporter gene assay relative to rosiglitazone
T1 sequence (whole entry): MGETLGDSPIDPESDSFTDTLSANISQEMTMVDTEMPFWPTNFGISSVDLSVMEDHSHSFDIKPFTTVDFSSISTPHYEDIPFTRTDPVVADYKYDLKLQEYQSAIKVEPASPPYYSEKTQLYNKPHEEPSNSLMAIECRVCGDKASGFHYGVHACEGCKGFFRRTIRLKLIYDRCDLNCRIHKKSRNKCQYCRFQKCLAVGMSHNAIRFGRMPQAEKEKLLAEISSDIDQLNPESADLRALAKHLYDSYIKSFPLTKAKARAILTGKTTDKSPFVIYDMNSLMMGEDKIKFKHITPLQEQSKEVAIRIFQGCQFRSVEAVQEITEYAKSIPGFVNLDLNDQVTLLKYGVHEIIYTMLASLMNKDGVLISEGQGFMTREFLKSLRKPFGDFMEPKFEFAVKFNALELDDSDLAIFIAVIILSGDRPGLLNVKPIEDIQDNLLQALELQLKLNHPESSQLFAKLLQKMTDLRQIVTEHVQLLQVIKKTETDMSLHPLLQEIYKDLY
Summary of the method: (§1)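 HepG2 cells grown in MEM with 10% heat-inactivated FBS, penicillin/streptomycin, 37 °C, 5% CO2. 10^5 cells/well seeded, transfected after 24 h by calcium phosphate with Gal4-PPAR LBD expression plasmid (30 ng), pGal5TKpGL3 luciferase reporter (100 ng) and pCMVbgal (250 ng). Ligand added 4 h post-transfection for 20 h, in triplicate. Luciferase read in cell extracts, with β-galactosidase measured using ONPG.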

[2] = target: T2, Peroxisome proliferator-activated receptor alpha (Homo sapiens, UniProt Q07869); experiment: Agonist activity at human GAL4-PPARalpha ligand binding domain expressed in human HepG2 cells by luciferase reporter gene assay; summary of the method: as §1
T2 sequence (Q07869 whole entry): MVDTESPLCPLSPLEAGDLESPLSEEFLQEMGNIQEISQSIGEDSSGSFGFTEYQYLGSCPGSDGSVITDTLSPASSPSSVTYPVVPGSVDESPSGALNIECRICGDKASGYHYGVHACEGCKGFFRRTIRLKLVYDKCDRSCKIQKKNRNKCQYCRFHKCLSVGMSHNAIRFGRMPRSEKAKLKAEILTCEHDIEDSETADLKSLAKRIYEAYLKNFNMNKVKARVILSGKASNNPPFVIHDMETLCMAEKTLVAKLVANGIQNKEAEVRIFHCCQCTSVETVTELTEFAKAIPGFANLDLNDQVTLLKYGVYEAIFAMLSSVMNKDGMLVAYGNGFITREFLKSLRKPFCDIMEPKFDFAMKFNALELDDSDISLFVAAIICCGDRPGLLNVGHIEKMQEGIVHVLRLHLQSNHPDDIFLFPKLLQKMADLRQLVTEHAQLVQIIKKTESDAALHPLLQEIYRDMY

[3] = target: T3, Peroxisome proliferator-activated receptor delta (Homo sapiens, UniProt Q03181); experiment: Agonist activity at human GAL4-PPARdelta ligand binding domain expressed in human HepG2 cells by luciferase reporter gene assay
T3 sequence (Q03181 whole entry): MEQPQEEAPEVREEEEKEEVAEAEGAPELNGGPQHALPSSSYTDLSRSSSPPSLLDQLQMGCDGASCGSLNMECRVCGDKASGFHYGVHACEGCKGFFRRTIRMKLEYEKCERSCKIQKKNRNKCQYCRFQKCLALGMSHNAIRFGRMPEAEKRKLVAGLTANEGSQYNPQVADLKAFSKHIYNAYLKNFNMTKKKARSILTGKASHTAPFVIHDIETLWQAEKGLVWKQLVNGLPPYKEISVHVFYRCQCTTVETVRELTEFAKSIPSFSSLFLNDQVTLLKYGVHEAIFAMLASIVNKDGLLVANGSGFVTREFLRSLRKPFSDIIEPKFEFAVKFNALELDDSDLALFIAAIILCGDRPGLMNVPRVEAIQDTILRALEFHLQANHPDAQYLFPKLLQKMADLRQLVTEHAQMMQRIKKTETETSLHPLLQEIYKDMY

[4] = target: T4, Peroxisome proliferator-activated receptor gamma (Homo sapiens, UniProt P37231); experiment: Agonist activity at human GAL4-PPARgamma ligand binding domain expressed in human HepG2 cells by luciferase reporter gene assay; summary of the method: as §1
T4 sequence (P37231 whole entry): T1 sequence (whole entry)

[5] = target: T5, Peroxisome proliferator-activated receptor alpha (Homo sapiens) (UniProt Q07869); experiment: Agonist activity at human GAL4-PPARalpha ligand binding domain expressed in human HepG2 cells assessed as maximum fold induction by luciferase reporter gene assay relative to Wy-14643; summary of the method: as §1
T5 sequence (whole entry): T2 sequence (Q07869 whole entry)

Row | SMILES | Emax [1] | EC50 [2] | EC50 [3] | EC50 ([4]; read-out: EC50) [nM] | Emax [5] | EC50 ([4]; hepg2)
1 | C/C(=C\C(=O)c1ccccc1)NC(Cc1ccc(OCCOc2ccc(/N=N/c3ccc(Cl)cc3)cc2)cc1)C(=O)O (stereo not given) | 52% | Not Active | Not Active | 39 |  | 
2 | C/C(=C\C(=O)c1ccccc1)NC(Cc1ccc(OCCCOc2ccc(/C=C/c3ccccc3)cc2)cc1)C(=O)O (stereo not given) | 65% |  | Not Active | 47 | 9% | 
3 | C/C(=C\C(=O)c1ccccc1)NC(Cc1ccc(OCCOc2ccc(/C=C/c3ccc(Cl)cc3)cc2)cc1)C(=O)O (stereo not given) | 50% | Not Active | Not Active | 26 |  | 
4 | C/C(=C\C(=O)c1ccccc1)NC(Cc1ccc(OCCOc2ccc(/C=C/c3ccc(C(F)(F)F)cc3)cc2)cc1)C(=O)O (stereo not given) | 69% | Not Active | Not Active | 84 |  | 
5 | O=C(/C=C/c1ccccc1)NC(Cc1ccc(OCCOc2ccc(/C=C/c3ccccc3)cc2)cc1)C(=O)O (stereo not given) | 45% | Not Active | Not Active | 640 |  | 
6 | C/C(=C\C(=O)c1ccccc1)NC(Cc1ccc(OCCCOc2ccc(/N=N/c3ccc(Cl)cc3)cc2)cc1)C(=O)O (stereo not given) | 59% | Not Active | Not Active | 47 |  | 
7 | CN(CCOc1ccc(CC2SC(=O)NC2=O)cc1)c1ccccn1 (stereo not given) [ROSIGLITAZONE] |  | Not Active |  |  | inactive | 
8 | C/C(=C\C(=O)c1ccccc1)NC(Cc1ccc(OCCOc2ccc(/C=C/c3ccc(C)cc3)cc2)cc1)C(=O)O (stereo not given) | 77% | Not Active | Not Active | 21 |  | 
9 | C/C(=C\C(=O)c1ccccc1)NC(Cc1ccc(OCCCOc2ccc(/N=N/c3ccc([N+](=O)[O-])cc3)cc2)cc1)C(=O)O (stereo not given) | 54% | Not Active | Not Active | 29 |  | 
10 | C/C(=C\C(=O)c1ccccc1)NC(Cc1ccc(OCCOc2ccc(/N=N/c3ccccc3)cc2)cc1)C(=O)O (stereo not given) | 54% | Not Active | Not Active | 183 |  | 
11 | CC(=O)/C=C(\C)NC(Cc1ccc(OCCOc2ccc(/C=C/c3ccccc3)cc2)cc1)C(=O)O (stereo not given) | 61% | Not Active | Not Active | 250 |  | 
12 | C/C(=C\C(=O)c1ccccc1)NC(Cc1ccc(OCCOc2ccc(/C=C/c3ccccc3)cc2)cc1)C(=O)O (stereo not given) | 75% |  | Not Active | 12 | 20% | 
13 | C/C(=C\C(=O)c1ccccc1)NC(Cc1ccc(OCCCOc2ccc(/C=C/c3ccc(Cl)cc3)cc2)cc1)C(=O)O (stereo not given) | 56% | Not Active | Not Active | 12 |  | 
14 | C/C(=C\C(=O)c1ccccc1)NC(Cc1ccc(OCCCOc2ccc(/N=N/c3ccccc3)cc2)cc1)C(=O)O (stereo not given) | 31% |  | Not Active | 1370 | 8% | 
15 | Cc1cccc(Nc2cc(Cl)nc(SCC(=O)O)n2)c1C [PIRINIXIC ACID] | inactive |  |  |  |  | Not Active
16 | C/C(=C\C(=O)c1ccccc1)NC(Cc1ccc(OCCCOc2ccc(/C=C/c3ccc(C(F)(F)F)cc3)cc2)cc1)C(=O)O (stereo not given) | 46% | Not Active | Not Active | 32 |  | 
17 | CCCc1c(OCCCOc2ccc(OCC(=O)O)cc2)ccc(C(C)=O)c1O |  | Not Active |  |  |  | Not Active
18 | COc1ccc(/N=N/c2ccc(OCCCOc3ccc(CC(N/C(C)=C/C(=O)c4ccccc4)C(=O)O)cc3)cc2)cc1 (stereo not given) | 24% | Not Active | Not Active |  |  | 
